Assay results: PMC4000071 (Journal of Toxicologic Pathology, 2014)

Legend:
dogs = test: cardiovascular telemetry study in dogs; assay type: in vivo; details: dog
adrenergic α1D receptor = biological target: T1, adrenergic α1D receptor (Homo sapiens, UniProt P25100); test: secondary pharmacology screens, α1D; assay type: binding; details: 10 µM
T1 sequence (P25100 1-572): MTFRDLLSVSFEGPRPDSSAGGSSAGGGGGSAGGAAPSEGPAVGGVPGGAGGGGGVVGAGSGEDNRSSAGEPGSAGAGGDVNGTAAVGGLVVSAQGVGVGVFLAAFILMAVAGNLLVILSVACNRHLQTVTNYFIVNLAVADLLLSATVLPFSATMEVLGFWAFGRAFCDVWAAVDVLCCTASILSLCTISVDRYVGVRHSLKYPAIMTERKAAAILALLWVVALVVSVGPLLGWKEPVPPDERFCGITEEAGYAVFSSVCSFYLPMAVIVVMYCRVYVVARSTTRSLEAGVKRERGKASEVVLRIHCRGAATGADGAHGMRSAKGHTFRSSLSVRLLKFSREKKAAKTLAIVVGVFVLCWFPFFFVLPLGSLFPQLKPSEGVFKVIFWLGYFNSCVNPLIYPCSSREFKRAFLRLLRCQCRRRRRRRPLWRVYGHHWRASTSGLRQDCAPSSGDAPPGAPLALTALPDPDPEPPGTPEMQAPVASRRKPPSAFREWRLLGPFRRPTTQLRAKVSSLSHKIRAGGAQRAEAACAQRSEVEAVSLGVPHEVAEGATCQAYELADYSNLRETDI

[1] = man, 5 mg projected efficacious dose; cited from earlier work
beagle dogs [2] = test: 3-month toxicity study, in-life, clinical pathology and pathology; assay type: in vivo
How it was run: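 Beagles aged 9 months received 0, 7, 15 or 30 mg/kg/day by oral gavage for 3 months in 0.1 M lactic acid (pH 3.0). Groups were 3/sex/dose, with 3/sex added for 5-week recovery in control and high dose. Neurologic examination was done. Clinical pathology: pretest, Weeks 6, 13, end of recovery. Full tissue list including dorsal root ganglia. Eyes/optic nerve fixed in Davidson's, sciatic nerve in Bouin's, others in formalin. Sections ~5 µm, H&E.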

beagle dogs [3] = test: 1-month toxicity study, in-life, clinical pathology and pathology; assay type: in vivo; details: dog
1-month = assay type: in vivo, beagle dogs; details: dog; for mean brain concentration relative to that at 2.3 mg/kg: 4 weeks
How it was run: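 Beagles (7 males, 5 females) were dosed once daily by oral gavage for 4 weeks at 0, 2.3, 14 or 47 mg/kg/day. The vehicle was 0.1 M lactic acid in water (pH 3.0) at 5 mL/kg. Plasma was sampled on Days 1, 7 and 28. At necropsy, brain stem, hippocampus and frontal lobe were taken for drug measurement. Terminal plasma and brain concentrations are reported.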

[4] = biological target: 5-HT1B receptors in the rat cerebral cortex (Rattus norvegicus, UniProt P28564); test: 5-HT1B receptor binding in rat cerebral cortex
5-HT1B receptors in the rat cerebral cortex, sequence (P28564 whole entry): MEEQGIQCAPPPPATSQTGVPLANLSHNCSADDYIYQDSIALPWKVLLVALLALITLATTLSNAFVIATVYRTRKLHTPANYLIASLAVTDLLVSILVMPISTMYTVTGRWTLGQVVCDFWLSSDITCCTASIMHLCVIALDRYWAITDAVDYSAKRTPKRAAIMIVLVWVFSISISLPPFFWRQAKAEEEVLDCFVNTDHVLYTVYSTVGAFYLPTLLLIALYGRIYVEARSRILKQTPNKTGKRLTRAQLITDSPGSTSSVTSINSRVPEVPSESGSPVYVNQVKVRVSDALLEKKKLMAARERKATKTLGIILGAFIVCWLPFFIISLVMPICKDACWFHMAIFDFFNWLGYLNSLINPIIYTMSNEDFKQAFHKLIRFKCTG

healthy volunteers = details: single ascending oral doses from 1 to 40 mg; cited from earlier work
p-glycoprotein = details: cited from earlier work
[5] = Female 15 mg/kg/day (N=3), 3 months
[6] = Female 15 mg/kg/day (N=3), 3 months, highest incidence shown
[7] = Female 30 mg/kg/day (N=2), after 5 weeks of recovery
[8] = Female 30 mg/kg/day (N=5), after 3 months of dosing
[9] = Male 7 mg/kg/day (N=3), 3 months, highest incidence shown
[10] = Male 15 mg/kg/day (N=3), 3 months
[11] = Male 15 mg/kg/day (N=3), 3 months, highest incidence shown
[12] = Male 30 mg/kg/day (N=3), 3 months
[13] = Male 30 mg/kg/day (N=3), 3 months, highest incidence shown
[14] = Male 30 mg/kg/day (N=3), after 5 weeks of recovery
[15] = Male 30 mg/kg/day (N=6), after 3 months of dosing
[16] = dog, 30 mg/kg/day 3 months then 5-week recovery
[17] = dog, 30 mg/kg/day males, Week 3 until end of dosing
[18] = dog, 30 mg/kg/day, after 3 months
[19] = 1-month, 47 mg/kg/day, 4 affected dogs
[20] = 1-month, 47 mg/kg/day, Week 2 until end of dosing

COc1cc2c(c(N3CCN(C)CC3)c1)O[C@@H](C(=O)Nc1ccc(N3CCOCC3)cc1)CC2 [AZD3783, (2R)-6-methoxy-8-(4-methylpiperazin-1-yl)-N-(4-morpholin-4-ylphenyl) chromane-2-carboxamide]
cardiovascular effect (telemetry) (dogs; 14 mg/kg/day): no effect
cardiovascular effect (telemetry) (dogs; 47 mg/kg): modest tachycarda with decrease in blood pressure
binding to adrenergic α1D receptor (adrenergic α1D receptor): binds
estimated AUC [1]: 0.383 µM·h
D.R. ganglion: cerv., thoracic, lumbar: Vacuolation; ganglion cell (incidence) (beagle dogs [2]; Female 7 mg/kg/day (N=3), 3 months, highest incidence shown): 2
Ophthalmologic finding: Normal (number of dogs) (beagle dogs [2]; Female 7 mg/kg/day (N=3), after 3 months of dosing): 3
Brain: Degeneration/necrosis; neuronal (incidence) (beagle dogs [2]; [5]): 1
Brain: Degeneration: nerve fiber (incidence) (beagle dogs [2]; [5]): 1
Brain: Gliosis (incidence) (beagle dogs [2]; [5]): 1
Brain: Vacuolation: neuronal (incidence) (beagle dogs [2]; [5]): 2
D.R. ganglion: cerv., thoracic, lumbar: Inflammation (incidence) (beagle dogs [2]; [6]): 2
D.R. ganglion: cerv., thoracic, lumbar: Vacuolation; ganglion cell (incidence) (beagle dogs [2]; [6]): 3
Ophthalmologic finding: Normal (number of dogs) (beagle dogs [2]; Female 15 mg/kg/day (N=3), after 3 months of dosing): 3
Ophthalmologic finding: Chorioretinal scar (number of dogs) (beagle dogs [2]; [7]): 1
Ophthalmologic finding: Normal (number of dogs) (beagle dogs [2]; [7]): 1
Ophthalmologic finding: Retinal detachment (number of dogs) (beagle dogs [2]; [7]): 1
Ophthalmologic finding: Normal (number of dogs) (beagle dogs [2]; [8]): 2
Ophthalmologic finding: Retinal detachment (number of dogs) (beagle dogs [2]; [8]): 2
Ophthalmologic finding: Retinal hemorrhage (number of dogs) (beagle dogs [2]; [8]): 2
Ophthalmologic finding: Vitreal hemorrhage (number of dogs) (beagle dogs [2]; [8]): 1
D.R. ganglion: cerv., thoracic, lumbar: Inflammation (incidence) (beagle dogs [2]; [9]): 1
D.R. ganglion: cerv., thoracic, lumbar: Vacuolation; ganglion cell (incidence) (beagle dogs [2]; [9]): 1
Ophthalmologic finding: Normal (number of dogs) (beagle dogs [2]; Male 7 mg/kg/day (N=3), after 3 months of dosing): 3
Brain: Degeneration: nerve fiber (incidence) (beagle dogs [2]; [10]): 1
Brain: Vacuolation: neuronal (incidence) (beagle dogs [2]; [10]): 3
Eye/Optic nerve: Degeneration, optic nerve fiber (incidence) (beagle dogs [2]; [10]): 1
Eye/Optic nerve: Inflammation: retina (incidence) (beagle dogs [2]; [10]): 1
D.R. ganglion: cerv., thoracic, lumbar: Degeneration: nerve fiber (incidence) (beagle dogs [2]; [11]): 2
D.R. ganglion: cerv., thoracic, lumbar: Inflammation (incidence) (beagle dogs [2]; [11]): 2
D.R. ganglion: cerv., thoracic, lumbar: Vacuolation; ganglion cell (incidence) (beagle dogs [2]; [11]): 3
Ophthalmologic finding: Normal (number of dogs) (beagle dogs [2]; Male 15 mg/kg/day (N=3), after 3 months of dosing): 3
Brain: Degeneration/necrosis; neuronal (incidence) (beagle dogs [2]; [12]): 3
Brain: Degeneration: nerve fiber (incidence) (beagle dogs [2]; [12]): 3
Brain: Gliosis (incidence) (beagle dogs [2]; [12]): 3
Brain: Inflammation: perivascular (incidence) (beagle dogs [2]; [12]): 3
Brain: Vacuolation: neuronal (incidence) (beagle dogs [2]; [12]): 3
Eye/Optic nerve: Degeneration, optic nerve fiber (incidence) (beagle dogs [2]; [12]): 1
Eye/Optic nerve: Inclusion: retina (incidence) (beagle dogs [2]; [12]): 3
Eye/Optic nerve: Inflammation: retina (incidence) (beagle dogs [2]; [12]): 1
Sciatic nerve: Degeneration: nerve fiber (incidence) (beagle dogs [2]; [12]): 1
D.R. ganglion: cerv., thoracic, lumbar: Degeneration: nerve fiber (incidence) (beagle dogs [2]; [13]): 3
D.R. ganglion: cerv., thoracic, lumbar: Inflammation (incidence) (beagle dogs [2]; [13]): 2
D.R. ganglion: cerv., thoracic, lumbar: Vacuolation; ganglion cell (incidence) (beagle dogs [2]; [13]): 3
Spinal cord, cerv., thoracic, lumbar: Degeneration: nerve fiber (incidence) (beagle dogs [2]; [13]): 2
Ophthalmologic finding: Chorioretinal scar (number of dogs) (beagle dogs [2]; [14]): 2
Ophthalmologic finding: Tepatum hyperreflectivity (number of dogs) (beagle dogs [2]; [14]): 1
Ophthalmologic finding: Normal (number of dogs) (beagle dogs [2]; [15]): 2
Ophthalmologic finding: Retinal detachment (number of dogs) (beagle dogs [2]; [15]): 2
Ophthalmologic finding: Retinal hemorrhage (number of dogs) (beagle dogs [2]; [15]): 3
Ophthalmologic finding: Vitreal hemorrhage (number of dogs) (beagle dogs [2]; [15]): 1
GLDH increase vs pretest (beagle dogs [2]; decedent female, 30 mg/kg/day): 2 fold
WBC increase vs pretest (beagle dogs [2]; decedent female, 30 mg/kg/day): < 2 fold
neutrophils increase vs pretest (beagle dogs [2]; decedent female, 30 mg/kg/day): 2 fold
bile increase vs pretest (beagle dogs [2]; decedent female, 30 mg/kg/day, Day 84): 5 fold
brain findings after recovery (beagle dogs [2]; [16]): extensive neuronal loss accompanied by marked astrogliosis
reversibility of pathological lesions (except thymus and bone marrow) (beagle dogs [2]; [16]): still present after the 5-week recovery period
ALT group mean elevation vs. pretest (beagle dogs [2]; [17]): ca. 2 fold
GLDH group mean elevation vs. pretest (beagle dogs [2]; [17]): ca. 4 fold
platelet counts increase (beagle dogs [2]; [18]): 24–30%
reticulocytes (% and total count) decrease (beagle dogs [2]; [18]): 42–50%
NOEL (beagle dogs [2]; dog, 3-month study): not established
severity of lesions in the brain (beagle dogs [2]; dog, 3-month, 15 and 30 mg/kg/day): dose-related and ranged from slight to moderate
ophthalmologic observations (beagle dogs [2]; dog, 3-month, Week 6 examination): No treatment-related ophthalmologic observations
gallbladder microscopic findings (beagle dogs [2]; dog, 3-month, all treated groups): pigment deposit (lamina propria) was noted in all animals in the treated groups
ECG (beagle dogs [3]; 1-month): no treatment-related effect on ECG
pathological findings in spinal cord or any CNS tissues (beagle dogs [3]; 1-month, 2.3 mg/kg/day): no pathological findings
pathological findings in spinal cord or any CNS tissues (beagle dogs [3]; 1-month, 14 mg/kg/day): no pathological findings
dogs with mild to marked increases in liver enzymes (incidence) (beagle dogs [3]; 1-month, 47 mg/kg/day): 4 of 12
electron microscopy of liver and gallbladder (beagle dogs [3]; 1-month, 47 mg/kg/day): lamellar bodies consistent with PLD
liver microscopic findings (beagle dogs [3]; 1-month, 47 mg/kg/day): inflammatory cell infiltration, degenerative and necrotic changes in the centrilobular region and moderate pigments in histiocytes
lymphoid tissues microscopic findings (beagle dogs [3]; 1-month, 47 mg/kg/day): increased incidence and severity of lymphocytolysis
ALT increase in affected dogs (beagle dogs [3]; [19]): up to 17 fold vs. pretest
Aspartate aminotransferase (AST) increase in affected dogs (beagle dogs [3]; [19]): up to 7 fold vs. pretest
GLDH increase in affected dogs (beagle dogs [3]; [19]): up to 37 fold vs. pretest
alanine aminotransferase (ALT) group mean elevation (beagle dogs [3]; [20]): approximately 3 fold
glutamate dehydrogenase (GLDH) group mean elevation (beagle dogs [3]; [20]): ~7 fold
mortality (beagle dogs [3]; 1-month, 2.3, 14, 47 mg/kg/day): All animals survived to scheduled necropsy
ophthalmology observations (beagle dogs [3]; 1-month, all doses): No treatment-related observations were seen in the eyes of any dog
platelet counts increase (beagle dogs [3]; 1-month, females, 47 mg/kg/day): 24–52%
platelet counts increase (beagle dogs [3]; 1-month, males, 47 mg/kg/day): 10–15%
pathological findings in spinal cord or any CNS tissues (beagle dogs [3]; recovery animals previously dosed at 47 mg/kg/day): no pathological findings
mean brain concentration relative to that at 2.3 mg/kg (1-month; 14 mg/kg): 38 fold
mean brain concentration relative to that at 2.3 mg/kg (1-month; 47 mg/kg): 460 fold
brain/plasma concentration ratio (1-month; across the dose range, after 4 weeks of dosing): approximately 4
Ki ([4]; rat cerebral cortex): 0.051 µM
affinity lower than for the guinea pig or human 5-HT1B receptors ([4]; rat vs guinea pig or human): approximately 4 fold
tolerability (healthy volunteers): well tolerated
p-glycoprotein substrate (p-glycoprotein): not likely to be a p-glycoprotein substrate
